The values that follow come from article PMC10150624 (Journal of Enzyme Inhibition and Medicinal Chemistry, 2023).

The test system of assay [1] is H1975 cells. In words: Cell cycle progression by flow cytometry. The note with it: 24 h. It is filed as cell-based. An outline of the steps:
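H1975 cells seeded at 3 × 10^5/well and cultured 24 h, then treated with test compound (0.2, 1.0, 5 μM) for 24 h at 37 °C. Cells PBS-washed, fixed overnight in ice-cold 70% ethanol, washed again and stained with PI for 30 min at room temperature in the dark. DNA content analysed by flow cytometry to give the G2/M fraction against an untreated control.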
Background: In flow cytometry, cells or beads pass a laser one at a time.

Assay [2] relates to A549 cells. Kind of assay: Wound healing. It is filed as cell-based. The note with it: 5 or 10 μM, 0, 24 and 48 h. An outline of the steps: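 Wound-healing format with A549 cells at 3.6 × 10^5/well, exposed to test compound and imaged at 0, 24 and 48 h. Cell migration into the wound was assessed by microscopy and photography.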
The subject of assay [3] is H1975 cells. In words: Apoptosis by flow cytometry, Annexin V/PI double staining. It is filed as cell-based. The note with it: H1975, 10 μM, 48 h; total apoptotic cells (Q2 + Q3). An outline of the steps:
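H1975 cells in log growth seeded at 3 × 10^5/well, held 24 h at 37 °C, 5% CO2, then exposed to test compound at several concentrations for 48 h. Cells harvested by trypsin, PBS-washed, stained with Annexin V-APC for 30 min and then PI for 3 min at room temperature in the dark, diluted in saline and read at once by flow cytometry. Total apoptotic fraction taken as Q2 + Q3.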

Assay [4] has as its target EGFR^L858R/T790M (Homo sapiens, UniProt P00533, L858R/T790M). In words: EGFR kinase inhibition by ELISA, L858R/T790M. It is filed as biochemical. Conditions: EGFR^L858R/T790M versus EGFR^WT, kinase assay. On the technique in general: In an ELISA, binding on a coated surface is turned into a signal by an enzyme label.
Assay [5] relates to A549 cells. In words: AO/EB fluorescent staining, morphology of apoptotic cells. It is filed as cell-based. Conditions: A549 cells, 1, 5 or 10 μM, 48 h. An outline of the steps: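 A549 cells seeded in 6-well plates at 3.6 × 10^5/mL and grown 24 h, then exposed to test compound for a further 48 h; untreated A549 cells served as control. Cells were stained for a few min with AO/EB dual fluorescent solution, then viewed and photographed by forward fluorescence microscopy for apoptotic morphology.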

Sequence of EGFR^L858R/T790M (P00533 25-1210 T790M/L858R): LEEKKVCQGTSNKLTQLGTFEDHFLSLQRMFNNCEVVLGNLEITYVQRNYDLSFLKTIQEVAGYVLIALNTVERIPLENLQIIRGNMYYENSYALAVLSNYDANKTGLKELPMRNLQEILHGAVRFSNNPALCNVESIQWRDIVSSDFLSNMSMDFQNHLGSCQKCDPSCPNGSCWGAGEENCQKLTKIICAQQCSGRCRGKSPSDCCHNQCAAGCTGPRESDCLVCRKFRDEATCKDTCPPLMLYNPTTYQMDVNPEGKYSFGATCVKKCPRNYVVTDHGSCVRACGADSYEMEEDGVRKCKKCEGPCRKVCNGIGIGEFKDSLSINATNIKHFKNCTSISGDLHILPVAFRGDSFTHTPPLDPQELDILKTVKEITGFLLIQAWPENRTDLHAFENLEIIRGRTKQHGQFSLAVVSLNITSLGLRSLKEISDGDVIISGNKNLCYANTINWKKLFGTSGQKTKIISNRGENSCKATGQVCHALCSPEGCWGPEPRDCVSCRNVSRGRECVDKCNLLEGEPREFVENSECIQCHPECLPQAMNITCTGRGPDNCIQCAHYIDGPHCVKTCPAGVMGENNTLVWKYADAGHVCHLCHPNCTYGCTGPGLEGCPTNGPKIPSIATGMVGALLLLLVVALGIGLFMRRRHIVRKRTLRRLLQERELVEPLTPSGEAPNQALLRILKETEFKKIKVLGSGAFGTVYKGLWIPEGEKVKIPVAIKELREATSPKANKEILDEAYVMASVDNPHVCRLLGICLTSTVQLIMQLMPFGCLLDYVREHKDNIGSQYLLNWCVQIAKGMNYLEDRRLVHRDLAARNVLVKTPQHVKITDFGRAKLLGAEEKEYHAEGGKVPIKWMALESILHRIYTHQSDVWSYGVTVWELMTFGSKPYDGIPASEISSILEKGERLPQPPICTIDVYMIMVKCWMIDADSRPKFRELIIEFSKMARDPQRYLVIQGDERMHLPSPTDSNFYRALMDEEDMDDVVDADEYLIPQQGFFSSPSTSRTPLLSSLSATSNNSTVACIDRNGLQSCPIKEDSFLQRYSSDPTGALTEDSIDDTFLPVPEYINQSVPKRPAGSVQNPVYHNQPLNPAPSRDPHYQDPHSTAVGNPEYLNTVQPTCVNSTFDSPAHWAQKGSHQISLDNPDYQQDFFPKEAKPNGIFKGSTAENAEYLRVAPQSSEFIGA

As for `C=C(Cl)C(=O)Nc1cc(Nc2nc(N3CCc4sccc4C3)c3sccc3n2)c(OC)cc1N(C)CCN(C)C` [Compound B1, 2-chloro-N-(5-((4–(6,7-dihydrothieno[3,2-c]pyridin-5(4H)-yl)thieno[3,2-d]pyrimidin-2-yl)amino)-2-((2-(dimethylamino)ethyl)(methyl)amino)-4-methoxyphenyl)acrylamide], the “percentage of G2/M-phase cells” value in assay [1] (H1975, 0.2 μM) is reported as 24.41%; in assay [1] (H1975, 1.0 μM), 27.68%; in assay [1] (H1975, 5 μM), 31.47%. Also, in assay [2], the wound healing result is reported as “wound healing was slower in the treated group than that in the blank control group”. Also, in assay [3], the apoptosis rate amounted to 22.1%. The “selectivity for EGFR^WT” value in assay [4] is “more than 76 fold”. Further, the “apoptosis induction, cell morphology” value in assay [5] is recorded as “induce apoptosis in A549 cells in a concentration-dependent manner”.
As for `C=C(Cl)C(=O)Nc1cc(Nc2nc(Nc3cnn(C)c3)c3sccc3n2)c(OC)cc1N(C)CCN(C)C` [Compound B7, 2-chloro-N-(2-((2-(dimethylamino)ethyl)(methyl)amino)-4-methoxy-5-((4-((1-methyl-1H-pyrazol-4-yl)amino)thieno[3,2-d]pyrimidin-2-yl)amino)phenyl)acrylamide], in assay [2], the wound healing result was “wound healing was slower in the treated group than that in the blank control group”. Further, the “selectivity for EGFR^WT” value in assay [4] was “more than 16 fold”. In addition, in assay [5], the “apoptosis induction, cell morphology” value is reported as “induce apoptosis in A549 cells in a concentration-dependent manner”.
